Molecules are shown by their SMILES. Hit rate of the full screen: of about 360,000 compounds, about 1,500 (0.42%) were called active. This excerpt belongs to a sample that is enriched for actives. Unmarked numbers belong to inactive results.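 How the source made its calls: active means inhibition above a per-plate cutoff of the control wells' mean inhibition plus 3 SD (cut at about 5.5% in these data); inactive means the rest.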

One may read the inhibition as the drop in the measured response relative to a control, in per cent.

This assay deals with methionyl-tRNA synthetase (Trypanosoma brucei brucei). The experiment in a line: T. brucei MetRS inhibitors, primary screen, biochemical, luminescence (AID 624268).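 Further: 0% = DMSO wells median and 100% = median of wells with control inhibitor compound.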 The conditions noted are these: purified T. brucei MetRS, ATP depletion, Kinase-Glo luminescence; at 11.9 µM; active compounds read high. The procedure, abridged:
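Assay system: T. brucei methionyl-tRNA synthetase, purified | Medium: HEPES buffer with MgCl2, KCl, DTT, spermine, BSA, pyrophosphatase | Compound: 11.9 µM single point | Incubation: 15 min enzyme-compound preincubation, 2 h reaction, 10 min detection, 25 °C | Measured by: Kinase-Glo luciferase luminescence reporting remaining unconsumed ATP | Measure: % inhibition normalized to control-well medians | Replication: Singlicate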
On the technique in general: Kinase-Glo measures the ATP left after a reaction by luminescence.
In the case of `CSc1ncccc1C(=O)NCC(c1ccco1)N1CCCCC1` (stereo unspecified), the inhibition is 0.26%.

Consider `CN(C)CCNC(=O)c1ccc(-c2cn3c(-c4ccc(Oc5ccccc5)cc4)cnc3cn2)cc1`, for which the inhibition is 0.12%.

Take `COc1ccc(-c2[nH]ncc2/C=N/NC(=O)c2cc(Br)ccc2O)c(OC)c1`: the inhibition is 5.88% (active).

Regarding `Cc1ccc(-c2csc(C(C#N)=C(O)CN3CCN(C(=O)c4ccco4)CC3)n2)cc1`, the inhibition is -0.54%.

For the compound `Cc1c(CN2CCC(CO)(CCOc3ccccc3)CC2)[nH]c2ccc(Cl)cc12`, the inhibition was 8.27% (active).

In the case of `CSCCC(NC(=O)c1cc([N+](=O)[O-])cc([N+](=O)[O-])c1)c1nc2ccccc2[nH]1` (stereo unspecified), the inhibition was 3.68%.

In the case of `CCCNS(=O)(=O)c1ccc2c(c1)CCCN2C(C)=O`, the inhibition is -0.19%.

For the compound `O=C1CCCN1CCCNc1ncnc2c1[nH]c1ccccc12`, the inhibition is 37.3% (active).

Turning to `O=C(Cn1c(NCCO)nc2ccccc21)c1ccc(Cl)cc1Cl`, the inhibition was 8.55% (active).

In the case of `COc1ccccc1C(=O)N(Cc1ccc(C)o1)C1CCS(=O)(=O)C1` (stereo unspecified), the inhibition is -0.11%.

For `O=C(Oc1cccc(N2C(=O)C3C4c5ccccc5C(c5ccccc54)C3C2=O)c1)c1ccco1` (stereo unspecified), the inhibition is 0.29%.

Regarding `COc1ccc(NC2CCCN(C(=O)c3ccncc3)C2)cc1` (stereo unspecified), the inhibition is -0.58%.

Turning to `Cc1cc(/C=N/n2cnnc2)c(C)n1-c1ccc2ncccc2c1`, the inhibition is 0.03%.

For `COc1ccc(OCC(O)CNC(=O)Nc2ccc(Cl)cc2)cc1` (stereo unspecified), the inhibition was 60.1% (active).

With `O=S(=O)(NCc1cccnc1)c1ccc(Cl)nc1`, the inhibition was -1.09%.

In the case of `Cc1cccc(C)c1-n1nnnc1C(CCc1ccccc1)N1CCN(C/C=C/c2ccccc2)CC1` (stereo unspecified), the inhibition was -1%.

Consider `CCO[C@H]1OC(C(=O)O)=C[C@@H](C2CCCCC2)[C@@H]1CCCO`, for which the inhibition is -0.27%.

As for `O=C(NCCN1CCOCC1)Nc1cccc(Cl)c1`, the inhibition was 0.46%.

With `CCN(CC(=O)Nc1c(F)cccc1F)C(=O)C1CCC1`, the inhibition is -0.09%.

Take `O=C(Nc1cccc([N+](=O)[O-])c1)N1CCc2ccccc2C1`: the inhibition is 7.11% (active).

Consider `Cc1ccn2c(=O)nc(SCC(=O)NCc3ccc(F)cc3)nc2c1`, for which the inhibition was -0.43%.

Consider `CC(C)Oc1ccc(Cc2n[nH]c(=S)n2Cc2ccccc2)cc1Cl`, for which the inhibition was -0.26%.

`Cc1nn(Cc2ccccc2)c(C)c1C(=O)NCCCN1CCCC1=O`: the inhibition is -0.02%.

As to `O=C(NNC(=O)c1ccc(-n2cncn2)c([N+](=O)[O-])c1)c1ccccc1`, the inhibition was 17.1% (active).

Take `CC(C)CNC(=O)C1CCCN(S(=O)(=O)c2ccc(-n3cnnn3)cc2)C1` (stereo unspecified): the inhibition is -0.29%.

In the case of `COCCN1C(=O)N(c2ccc(Cl)cc2)C(=O)C1CC(=O)Nc1cc(OC)cc(OC)c1` (stereo unspecified), the inhibition was 0.28%.

For `Clc1ccc(-c2cc(C3CCNCC3)[nH]n2)c(Cl)c1`, the inhibition was 39.1% (active).

As for `O=C(/C=C/c1cccs1)c1cc(Cl)ccc1OC(=O)N1CCOCC1`, the inhibition is -0.94%.

On to `CC(C)(C)c1ccc(/C=C2\SC(=O)N=C2N)cc1`, for which the inhibition was 19.9% (active).

As to `CCO[C@H]1OC(C(=O)Nc2ccccc2)=C[C@@H](C2CC2)[C@@H]1CCCO`, the inhibition was -0.28%.

For `Cc1ccc(NN=C2C(=O)OC(C)(C)OC2=O)c(C)c1`, the inhibition is 0.27%.

For `Cc1cc(Nc2cccc(F)c2)n2ncnc2n1`, the inhibition was 0.76%.

Regarding `O=C(O)c1cc2c(cc1NC(=O)c1c(F)cccc1Cl)OCCCO2`, the inhibition is 0.17%.

For the compound `CN(CC(=O)NCCc1ccc(S(N)(=O)=O)cc1)CC(=O)Nc1ccc(Cl)cc1`, the inhibition is -0.04%.

With `O=S(=O)(NCCc1ccc(Cl)cc1)c1cccs1`, the inhibition is 0.22%.

For `CCCn1nc(C(=O)NNC(=O)CSCC(=O)Nc2cc(C)on2)c2ccccc2c1=O`, the inhibition is -0.27%.

Turning to `O=C(c1ccco1)N1CCN(CC(=O)N(C2CCCCC2)C2CCS(=O)(=O)C2)CC1` (stereo unspecified), the inhibition was -0.62%.

Take `CCC(C(=O)Nc1ccc(C(C)C)cc1)c1ccccc1` (stereo unspecified): the inhibition is 0.33%.

In the case of `O=C(CCCN1CCc2[nH]c3ccc(F)cc3c2C1)c1ccc(F)cc1`, the inhibition is 0.35%.

With `CC(=O)c1ccc(NC(=O)c2ccc(-n3cncn3)c([N+](=O)[O-])c2)cc1`, the inhibition was 36.6% (active).

For the compound `O=C(CSc1nnc(-c2c[nH]c3ccccc23)o1)c1ccccc1`, the inhibition was 0.1%.

With `COC(=O)/C(=C\Nc1ccccc1)NC(=O)c1ccc(Cl)cc1Cl`, the inhibition is 43% (active).

As for `Cc1ccc(-c2cc(=O)[nH]c(NCc3ccccc3)n2)cc1`, the inhibition was 0.58%.

`COc1ccc(S(=O)(=O)N2CCOC2CNC(=O)C(=O)NCc2ccncc2)cc1C` (stereo unspecified): the inhibition was -0.16%.

For `Cc1ccnc2nc(C(=O)OCC(=O)N(CC(C)C)CC(C)C)nn12`, the inhibition is -0.19%.

`CCc1c(C)n([O-])c2c([n+]1=O)CCCCC2`: the inhibition was -0.95%.

On to `O=C(NNC(=O)c1ccc(Cl)cc1Cl)c1cccs1`, for which the inhibition is -0.62%.

For the compound `O=CN1CCN(C2CC(=O)N(c3ccc4c(c3)OCO4)C2=O)CC1` (stereo unspecified), the inhibition is -2.06%.

Turning to `O=C(NC(=S)Nc1ccc(S(=O)(=O)Nc2ncccn2)cc1)c1cccc(Br)c1`, the inhibition is 0.66%.

Regarding `C[C@H](O)[C@@H]1C(=O)N2CCc3c([nH]c4ccccc34)[C@@H]2C[C@@H]1N(C)C(=O)Nc1ccc(F)cc1`, the inhibition is 1.97%.

As to `Cc1ccc(CC2CC(=O)N(c3ccc4c(c3)OCCO4)C2=O)cc1` (stereo unspecified), the inhibition was -0.24%.

`OC(c1cc(Cl)cc(Cl)c1)c1ncc(-c2ccccc2C(F)(F)F)[nH]1` (stereo unspecified): the inhibition is 58% (active).

`CN1CCN(S(=O)(=O)c2ccc3[nH]cc(C(=O)O)c(=O)c3c2)CC1`: the inhibition is 1.71%.

`COC(=O)[C@H](CCSC)NC(=O)Nc1ccc(OC)cc1`: the inhibition is -0.05%.

As for `Cc1cc(C)cc(NC(=O)NCc2ccccn2)c1`, the inhibition is -0.48%.

Turning to `COc1ccc(NC(=O)CSc2nnc(Cc3ccccc3)c(=O)n2N)cc1`, the inhibition is -0.2%.

In the case of `CCc1ccc(N(CC(=O)Nc2sc3c(c2C(=O)OC)CCCC3)S(C)(=O)=O)cc1`, the inhibition was 0.46%.

On to `CC(=O)Nc1cc(-c2cccc(CO)c2)cn2c(-c3cccc(C(F)(F)F)c3)cnc12`, for which the inhibition is -0.15%.

As for `COC(=O)CN1C(=O)[C@H]2[C@@H](/C=C/c3ccccc3)N3C(=O)CN(CC4CC4)C(=O)[C@@]3(Cc3ccccc3)[C@H]2C1=O`, the inhibition was -0.4%.

Regarding `CC1CN(S(=O)(=O)c2cccc(C(F)(F)F)c2)CN1C(=O)N1CCOCC1` (stereo unspecified), the inhibition is -0.97%.

As to `Cc1ccc(S(=O)(=O)Nc2nc(CN3CCOCC3)nc3sc(C)c(C)c23)cc1`, the inhibition is -0.08%.

Turning to `CC(=O)C1(C)N(O)C(C)(C)C(c2cccs2)=[N+]1[O-]` (stereo unspecified), the inhibition is -1.27%.

In the case of `O=C(NCc1ccccc1)c1cccc(NC(=O)C2CCCCC2)c1`, the inhibition is -0.28%.

Regarding `C/C(=C\C(=O)c1ccccc1)Nc1cccc(O)c1`, the inhibition is 0.01%.

`CC/C(O)=C1\C(=O)CC(C)(C)CC1=NCCc1nc2ccccc2[nH]1`: the inhibition is 0.39%.

Consider `Cc1ccc(C(=O)Nc2ccc(C)c(S(=O)(=O)N(C)C)c2)s1`, for which the inhibition is -0.69%.

Turning to `Cc1ccc(S(=O)(=O)c2c[nH]c3ccc(Cl)cc3c2=O)cc1`, the inhibition is 40.4% (active).

Consider `C[C@H]1CN([C@@H](C)CO)C(=O)c2cc(-c3ccccc3F)cnc2O[C@H]1CN(C)C(=O)C1CCOCC1`, for which the inhibition was -1.85%.

For the compound `Cc1ccnc(NC(=O)Cn2ccc([N+](=O)[O-])n2)c1`, the inhibition was 1.25%.

On to `COc1ccc(CCn2ccc(O)c(Cc3ccc(Cl)cc3Cl)c2=O)cc1OC`, for which the inhibition is 6.37% (active).

For the compound `O=C(COc1ccccc1F)NNC(=O)c1ccc(N2CCCCC2)c([N+](=O)[O-])c1`, the inhibition was -0.55%.
